Each structure is given as a SMILES string.

What all share (type): protein-complex assay
For assay [1], the target named is T1, Integrin alpha-IIb/beta-3 (Homo sapiens, UniProt P05106+P08514). Put plainly: Binding affinity for soluble GPIIb/IIIa captured on fibrinogen coated microtiter plate. In outline: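 Solid-phase ELISA measuring binding of soluble GPIIbIIIa to fibrinogen coated on a microtiter plate. Values are the average of at least 3 determinations.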
In assay [2] the target is T1, Integrin alpha-IIb/beta-3. Put plainly: Binding affinity for soluble GPIIb/IIIa captured on fibrinogen coated microtiter plate; 1:3 mixture enriched in the slower eluting diastereoisomer. A digest of the protocol: (§1)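 Solid-phase ELISA measuring binding of soluble GPIIbIIIa to plate-coated fibrinogen. Tested as a diastereoisomer-enriched mixture, single determination (n = 1).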

Assay [3] has as its target T1, Integrin alpha-IIb/beta-3. The assay can be described thus: Binding affinity for soluble GPIIb/IIIa captured on fibrinogen coated microtiter plate; 3:1 mixture enriched in the faster eluting diastereoisomer. In outline:
as §1

T1 sequence (P05106 27-788 limits assumed): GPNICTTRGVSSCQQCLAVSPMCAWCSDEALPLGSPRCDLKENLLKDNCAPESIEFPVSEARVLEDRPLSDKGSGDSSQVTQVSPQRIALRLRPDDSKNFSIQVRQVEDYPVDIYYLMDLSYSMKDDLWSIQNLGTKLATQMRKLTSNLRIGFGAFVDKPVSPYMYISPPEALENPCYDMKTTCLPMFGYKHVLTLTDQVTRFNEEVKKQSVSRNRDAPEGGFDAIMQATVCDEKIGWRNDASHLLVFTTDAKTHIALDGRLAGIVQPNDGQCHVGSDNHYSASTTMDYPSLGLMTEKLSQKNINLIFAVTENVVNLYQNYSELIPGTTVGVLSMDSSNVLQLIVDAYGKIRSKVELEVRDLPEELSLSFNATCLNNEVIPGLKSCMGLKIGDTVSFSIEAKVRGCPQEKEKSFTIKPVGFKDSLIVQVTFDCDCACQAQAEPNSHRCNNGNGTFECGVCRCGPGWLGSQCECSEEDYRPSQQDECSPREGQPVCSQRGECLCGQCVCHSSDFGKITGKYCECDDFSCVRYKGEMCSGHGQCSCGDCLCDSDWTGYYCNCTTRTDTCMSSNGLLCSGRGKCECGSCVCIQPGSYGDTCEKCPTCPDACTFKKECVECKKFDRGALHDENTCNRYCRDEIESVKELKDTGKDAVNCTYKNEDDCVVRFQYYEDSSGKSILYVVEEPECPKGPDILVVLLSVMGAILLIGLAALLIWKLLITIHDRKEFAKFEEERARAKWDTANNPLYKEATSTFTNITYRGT
T1 sequence (P08514 32-887 limits assumed): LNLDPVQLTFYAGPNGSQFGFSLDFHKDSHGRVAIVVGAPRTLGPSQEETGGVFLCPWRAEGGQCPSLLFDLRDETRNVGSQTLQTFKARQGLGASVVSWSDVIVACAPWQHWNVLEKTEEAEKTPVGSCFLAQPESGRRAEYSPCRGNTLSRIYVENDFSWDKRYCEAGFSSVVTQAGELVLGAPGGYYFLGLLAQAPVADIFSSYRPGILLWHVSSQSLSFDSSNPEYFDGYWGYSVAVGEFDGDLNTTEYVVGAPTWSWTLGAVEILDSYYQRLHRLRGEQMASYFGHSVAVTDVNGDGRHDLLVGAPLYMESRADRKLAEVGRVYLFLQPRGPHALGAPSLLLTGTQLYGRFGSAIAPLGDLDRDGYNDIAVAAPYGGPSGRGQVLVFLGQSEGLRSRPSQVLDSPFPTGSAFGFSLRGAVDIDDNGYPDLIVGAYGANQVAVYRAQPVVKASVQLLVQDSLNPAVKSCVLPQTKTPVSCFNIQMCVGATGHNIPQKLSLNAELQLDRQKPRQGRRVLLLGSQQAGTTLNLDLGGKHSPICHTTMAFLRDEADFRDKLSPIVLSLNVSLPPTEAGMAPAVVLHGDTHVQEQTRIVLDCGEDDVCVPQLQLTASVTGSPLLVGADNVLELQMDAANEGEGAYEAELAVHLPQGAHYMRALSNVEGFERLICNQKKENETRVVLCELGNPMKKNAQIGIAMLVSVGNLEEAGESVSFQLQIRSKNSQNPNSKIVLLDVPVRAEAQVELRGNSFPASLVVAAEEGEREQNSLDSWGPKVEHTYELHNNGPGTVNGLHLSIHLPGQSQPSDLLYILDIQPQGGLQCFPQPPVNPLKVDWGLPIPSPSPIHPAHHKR
T1 sequence (P08514 891-1039 limits assumed): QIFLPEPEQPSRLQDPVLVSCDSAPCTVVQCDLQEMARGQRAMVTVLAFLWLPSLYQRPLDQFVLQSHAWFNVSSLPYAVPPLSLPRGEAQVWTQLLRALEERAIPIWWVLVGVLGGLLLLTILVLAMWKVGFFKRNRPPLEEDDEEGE

As usually defined, the IC50 is the concentration that inhibits the measured activity by half. In the case of `CN1C(=O)CN(CCC(=O)O)C(=O)c2cc(C#Cc3ccc(C(=N)N)cc3)ccc21`, in assay [1], the IC50 stood at 11 nM. Same read-out and setting: the result for `C[C@@H](CC(=O)O)N1CC(=O)N(C)c2c(Cl)cc(C#Cc3ccc(C(=N)N)cc3)cc2C1=O` reads 7 nM. Regarding `C[C@H](CC(=O)O)N1CC(=O)N(C)c2ccc(C#Cc3ccc(C(=N)N)cc3)cc2C1=O`, the half-maximal inhibitory concentration (IC50) in assay [1] came to 60 nM. Take `C[C@@H](CC(=O)O)N1CC(=O)N(C(C)(C)C)c2ccc(C#Cc3ccc(C(=N)N)cc3)cc2C1=O`: the 50% inhibitory concentration (IC50) in assay [2] worked out at 12 nM; in assay [3] it was 3 nM. Take `C[C@@H](CC(=O)O)N1CC(=O)N(C)c2ccc(C#Cc3ccc(C(=N)N)cc3)cc2C1=O`: the IC50 in assay [1] was determined as 5 nM. Regarding `C[C@@H](CC(=O)O)N1CC(=O)N(C(C)(C)C)c2c(Cl)cc(C#Cc3ccc(C(=N)N)cc3)cc2C1=O` (stereo in doubt; 9), in assay [1], the IC50 was found to be 2 nM. Still for that read-out and setting: the result for `C[C@@H](CC(=O)O)N1CC(=O)N(C(C)(C)C)c2c(Cl)cc(C#Cc3ccc(C(=N)N)cc3)cc2C1=O` (stereo in doubt; 10) reads 140 nM; that for `C[C@H](CC(=O)O)N1CC(=O)N(C(C)(C)C)c2c(Cl)cc(C#Cc3ccc(C(=N)N)cc3)cc2C1=O` (stereo in doubt; 11), 18 nM. In the case of `C[C@H](CC(=O)O)N1CC(=O)N(C(C)(C)C)c2c(Cl)cc(C#Cc3ccc(C(=N)N)cc3)cc2C1=O` (stereo in doubt; 12), the half-inhibitory concentration (IC50) in assay [1] was 65 nM.

These data come from ChEMBL document CHEMBL1129954, “From peptide to non-peptide. 3. Atropisomeric GPIIbIIIa antagonists containing the 3,4-dihydro-1H-1,4-benzodiazepine-2,5-dione nucleus” (J Med Chem, 1997).
